The source made the active and inactive calls. No cut-off for these calls is given here.
Key:
[1] = system: MCF7; test: Cytotoxicity against human MCF7 cells after 48 hrs by MTT assay; format: functional, cell-based; details: MCF7, 48 h
Procedure, shortened: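 MCF-7 cells were grown overnight, then treated continuously for 48 h with compounds in DMEM containing 10% FBS. After two PBS washes, cells got 0.5 mg/ml MTT in serum-free DMEM for 4 h. Formazan was solubilized in DMSO and OD read at 570 nm.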

[2] = system: HepG2; test: Cytotoxicity against human HepG2 cells after 48 hrs by MTT assay; format: functional, cell-based; details: HepG2, 48 h
Procedure, shortened: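 HepG2 kept in MEM with 10% FBS and 1% penicillin/streptomycin at 37 °C, 5% CO2. After overnight growth, cells were exposed continuously to compounds for 48 h in MEM with 10% FBS. They were then PBS-washed and given 0.5 mg/ml MTT in serum-free DMEM for 4 h. Formazan was dissolved in DMSO and read at 570 nm.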

[3] = Cytotoxicity against human SH-SY5Y cells after 48 hrs by MTT assay; format: functional, cell-based
Procedure, shortened: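 SH-SY5Y, after overnight growth, were exposed continuously to compounds for 48 h in DMEM with 10% FBS. Then PBS washes, 4 h with 0.5 mg/ml MTT in serum-free DMEM, DMSO solubilization of formazan, and OD at 570 nm.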

[4] = system: SH-SY5Y; test: Cytotoxicity against human SH-SY5Y cells at 10 uM after 48 hrs by MTT assay; format: functional, cell-based
Procedure, shortened: (§1)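 SH-SY5Y cells were grown overnight and treated for 48 h at the stated concentration in DMEM/10% FBS, as part of a dose-response series. After PBS washes, cells were incubated 4 h with 0.5 mg/ml MTT in serum-free DMEM. Formazan was dissolved in DMSO and read at 570 nm to give inhibition rate.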

[5] = system: MCF7; test: Cytotoxicity against human MCF7 cells at 10 uM after 48 hrs by MTT assay; format: functional, cell-based
Procedure, shortened: (§2)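 Percent proliferation inhibition of MCF-7 at a single concentration, taken from a dose-response series. Cells were plated overnight, then compound-treated for 48 h in DMEM + 10% FBS. They were washed with PBS and incubated 4 h with 0.5 mg/ml MTT in serum-free DMEM. Formazan was dissolved in DMSO and read at 570 nm.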

[6] = system: HepG2; test: Cytotoxicity against human HepG2 cells at 10 uM after 48 hrs by MTT assay; format: functional, cell-based
Procedure, shortened: (§3)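 After overnight plating, HepG2 cells (maintained in MEM/10% FBS/1% pen-strep, 37 °C, 5% CO2) were treated at a fixed compound concentration for 48 h in MEM plus 10% FBS. MTT was 0.5 mg/ml in serum-free DMEM for 4 h after PBS washes, with formazan taken up in DMSO. Absorbance at 570 nm gave percent proliferation inhibition, part of a dose-response series.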

[7] = system: HepG2; test: Cytotoxicity against human HepG2 cells at 5 uM after 48 hrs by MTT assay; format: functional; details: HepG2, 48 h; procedure, shortened: as §3
[8] = system: MCF7; test: Cytotoxicity against human MCF7 cells at 5 uM after 48 hrs by MTT assay; format: functional; details: MCF7, 48 h; procedure, shortened: as §2
[9] = Cytotoxicity against human SH-SY5Y cells at 5 uM after 48 hrs by MTT assay; format: functional; procedure, shortened: as §1
[10] = system: HepG2; test: Cytotoxicity against human HepG2 cells at 1 uM after 48 hrs by MTT assay; format: functional, cell-based; procedure, shortened: as §3
[11] = Cytotoxicity against human SH-SY5Y cells at 1 uM after 48 hrs by MTT assay; format: functional; procedure, shortened: as §1
[12] = system: MCF7; test: Cytotoxicity against human MCF7 cells at 1 uM after 48 hrs by MTT assay; format: functional, cell-based; procedure, shortened: as §2

| SMILES | IC50 [1] [µM] | IC50 [2] [µM] | IC50 [3] [µM] | further results |
| --- | --- | --- | --- | --- |
| CC(c1nccs1)C(C#N)(C#N)CCC(F)=C(F)F (stereo unspecified) | > 120 | > 120 | > 120 | – |
| O=S(=O)(CCC(F)=C(F)F)c1ncc(-c2ccncc2)s1 | > 120 | > 120 | > 120 | – |
| FC(F)=C(F)CCSc1nc2ccccc2s1 | > 120 | > 120 | > 120 | – |
| CC(=C(C#N)C#N)c1nccs1 | 110 | 105 | 68.8 | – |
| [O-][S+](CCC(F)(Cl)C(F)(F)Cl)c1nc2ccccc2s1 (stereo unspecified) | 17.1 | 13.5 | 41.5 | Activity [4]: Active; Activity [5]: Active; Activity [6]: Active |
| CC(c1nccs1)C(C#N)C#N (stereo unspecified) | > 120 | > 120 | > 120 | – |
| FC(F)=C(F)CCSc1ncc(-c2ccncc2)s1 | > 120 | > 120 | > 120 | – |
| O=S(=O)(CCC(F)=C(F)F)c1ccccn1 | > 120 | > 120 | > 120 | – |
| FC(F)=C(F)CCSc1nc2ccccc2o1 | > 120 | > 120 | > 120 | – |
| N#CC(C#N)(CCC(F)=C(F)F)Cc1nccs1 | > 120 | > 120 | > 120 | – |
| [O-][S+](CCC(F)=C(F)F)c1nc2ccccc2s1 (stereo unspecified) | 8.6 | 4.7 | 7 | – |
| [O-][S+](CCC(F)=C(F)F)c1nc2ccccc2o1 (stereo unspecified) | 4.5 | 5.6 | 0.4 | inhibition at 5 µM [7]: 60%; inhibition at 5 µM [8]: 20%; inhibition at 5 µM [9]: 60% |
| CC(C)(c1nccs1)C(C#N)C#N | > 120 | > 120 | > 120 | – |
| O=S(=O)(CCC(F)=C(F)F)c1nc2ccccc2[nH]1 | > 120 | > 120 | > 120 | – |
| FC(F)=C(F)CCSc1nccs1 | > 120 | > 120 | > 120 | – |
| O=S(=O)(CCC(F)(Cl)C(F)(F)Cl)c1nc2ccccc2s1 (stereo unspecified) | 10.1 | 4.5 | 4.5 | – |
| c1ccc2sc(SSc3nc4ccccc4s3)nc2c1 [BENZOTHIAZYL DISULFIDE] | > 120 | > 120 | > 120 | – |
| CC(=O)O[C@H]1C(=O)[C@@]2(C)[C@H]([C@H](OC(=O)c3ccccc3)[C@]3(O)C[C@H](OC(=O)[C@H](O)[C@@H](NC(=O)c4ccccc4)c4ccccc4)C(C)=C1C3(C)C)[C@]1(OC(C)=O)CO[C@@H]1C[C@@H]2O [PACLITAXEL] | 0.032 | 0.045 | – | – |
| [O-][S+](CCC(F)=C(F)F)c1nc2ccccc2[nH]1 (stereo unspecified) | > 120 | > 120 | > 120 | – |
| O=S(=O)(CCC(F)=C(F)F)c1nc2ccc(OC(F)F)cc2[nH]1 | > 120 | > 120 | > 120 | – |

| SMILES | IC50 [1] [µM] | IC50 [2] [µM] | IC50 [3] [µM] | further results |
| --- | --- | --- | --- | --- |
| O=S(=O)(CCC(F)=C(F)F)c1nc2ccccc2s1 | 7.2 | 3.71 | 2.64 | inhibition [10]: inactive; inhibition at 1 µM [11]: 50%; inhibition [12]: inactive |
| [O-][S+](CCC(F)=C(F)F)c1nccs1 (stereo unspecified) | > 120 | > 120 | > 120 | – |
| Cn1c(SCCC(F)=C(F)F)nc(-c2ccncc2)cc1=O | > 120 | > 120 | > 120 | – |
| c1ccc2sc(SN(C3CCCCC3)C3CCCCC3)nc2c1 | > 120 | > 120 | 69.1 | – |
| FC(F)=C(F)CCSc1ncc(Cl)s1 | > 120 | > 120 | > 120 | – |
| FC(F)=C(F)CCSc1ccccn1 | > 120 | > 120 | > 120 | – |
| FC(F)(Cl)C(F)(Cl)CCSc1nc2ccccc2s1 (stereo unspecified) | > 120 | > 120 | > 120 | – |
| N#CC(C#N)=Cc1nccs1 | > 120 | > 120 | > 120 | – |
| c1ccc2sc(SNC3CCCCC3)nc2c1 | 89.2 | 55 | > 120 | – |
| FC(F)(Cl)C(F)(Cl)CCSc1nc2ccc(Cl)cc2s1 (stereo unspecified) | > 120 | > 120 | > 120 | – |
| O=S(=O)(CCC(F)(Cl)C(F)(F)Cl)c1nc2ccc(Cl)cc2s1 (stereo unspecified) | 8.4 | 6.1 | 6 | – |
| COc1ccc2c(c1OC)C(=O)O[C@@H]2[C@H]1c2c(cc3c(c2OC)OCO3)CCN1C [NOSCAPINE] | – | – | 80.3 | – |
| FC(F)=C(F)CCSc1nc2ccc(OC(F)F)cc2[nH]1 | > 120 | > 120 | > 120 | – |
| [O-][S+](CCC(F)=C(F)F)c1ncc(-c2ccncc2)s1 (stereo unspecified) | > 120 | > 120 | > 120 | – |
| N#CC(C#N)Cc1nccs1 | > 120 | > 120 | > 120 | – |
| FC(F)=C(F)CCSc1nnc(S)s1 | > 120 | > 120 | > 120 | – |
| O=S(=O)(CCC(F)=C(F)F)c1nccs1 | > 120 | > 120 | > 120 | – |
| FC(F)=C(F)CCSc1nc2ccccc2[nH]1 | > 120 | > 120 | > 120 | – |
| [O-][S+](CCC(F)(Cl)C(F)(F)Cl)c1nc2ccc(Cl)cc2s1 (stereo unspecified) | 12.2 | 6.9 | 2.1 | inhibition [10]: inactive; inhibition at 1 µM [11]: 50%; inhibition [12]: inactive |

Reference: ChEMBL document CHEMBL3414424, “Fluoroalkane thioheterocyclic derivatives and their antitumor activity” (Eur J Med Chem, 2015)
